According to PMC6587326 (Obesity Science & Practice, 2019):

Experiments:
[1] = Insulin absorption upon s.c. neck dosing in HFD and LFD rats; format: in vivo, Male Sprague Dawley rats; details: 12 nmol, HFD n = 22, LFD n = 10, p < 0.01
Procedure, shortened: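 Rats aged 33–34 weeks, fed a high-fat (60% fat to 22 weeks, then 45%) or low-fat (10% fat) diet from weaning, received 12 nmol test insulin (20 μL) s.c. in the neck. Sublingual-vein blood was drawn at 5, 15 and 60 min, and plasma levels were measured by luminescent oxygen channelling immunoassay. Each rat was dosed five times; mean ± SEM.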

[2] = format: in vivo, Male Sprague Dawley rats; details: anaesthetized rats, s.c. 20 μL insulin aspart/iomeprol 80/20; p < 0.001
Procedure, shortened: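 Male rats on a high-fat diet (60% fat from weaning to 22 weeks, then 45%) or a low-fat diet (10% fat), aged 36–38 weeks, were isoflurane-anaesthetized. They received 20 μL test insulin mixed 80/20 with iomeprol s.c. in the neck or flank. μCT scans ran to 13 min (neck) or 17 min (flank). Tail blood was taken at 5 and 15 min and measured by luminescent oxygen channelling immunoassay. Three (neck) or four (flank) repeats per rat; mean ± SEM.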

In the case of insulin aspart, the “area under the curve (AUC0–60 min), HFD compared with LFD group” value [1] was “reduced” and the “mean insulin concentration at 5 and 15 min, flank compared with neck dosing” value [2] was “significantly lower”.
